Experiment: Toxicity liver stage against HepG2, at 10uM
Format: cell-based
Design: test concentration 10 uM, cell line HepG2-A16-CD81EGFP
Conditions: human, HepG2-A16-CD81EGFP cells; read-out: INHIBITION
In short: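 Uninfected HepG2-A16-CD81EGFP cells, 3 × 10^3 per well, 1536-well, plated on prespotted compound at 10 μM final, parasite-free screening media added to match infected plates; puromycin 10 μM positive, DMSO 0.5% negative; run in parallel with 48 h PbLuc assay at 37 °C, 5% CO2; viability by CellTiter-Glo luminescence, normalized to controls.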

In order of rising cytotoxicity at 10 µM:
1. COc1ccc(CN2C[C@@H]3OCCN(CCN(C)C)[C@@H]3C2)cc1  -86.9%
2. CCS(=O)(=O)N1C[C@H]2CC[C@@]3(N=C(C)N(CC(C)C)C3=O)[C@H]2C1  -85%
3. CNC(=O)[C@H]1C[C@@H]2CCN(Cc3nccs3)C[C@H]2O1  -75.9%
4. Cc1nnc2n1CCN(Cc1csc(-c3ncccn3)n1)C2  -38.1%
5. O=C(c1ccc(-n2cnnn2)cc1)N1CCCC(n2ccnc2)C1 (stereo unspecified)  -24.7%
6. Cc1cc(C)c(CNC(=O)NCCOc2ccc3c(c2)CCC3)c(=O)[nH]1  -23.3%
7. CCCS(=O)(=O)NC(C)C(=O)NCc1ccc(N2CCN(C)CC2)nc1 (stereo unspecified)  -20.9%
8. CC(C)(C)c1noc(CCC(=O)NCC2CCS(=O)(=O)C2)n1 (stereo unspecified)  -18.1%
9. Cc1nc(C)n(C2CCCN(C(=O)Cc3csc(C(C)C)n3)C2)n1 (stereo unspecified)  -15.8%
10. N#Cc1cccc(CNC(=O)Nc2cccnc2N2CCCC2)c1  -15.5%
11. Cc1noc([C@@H]2CCCN2C(=O)C2CCN(C(=O)C3CCC3)CC2)n1  -14.4%
12. O=C(Cc1ccccc1O)NC1CCCN(c2ccccc2F)C1=O (stereo unspecified)  -13.7%
13. CCN(Cc1ccc2c(c1)OCO2)C(=O)NC(C)Cn1ccnc1 (stereo unspecified)  -13.2%
14. CCN(Cc1cccc(Cl)c1)Cn1nc(C)c2c(C)onc2c1=O  -13%
15. Cc1cc(C)n(C2CN(CC(O)COc3ccc(F)cc3)C2)n1 (stereo unspecified)  -10.5%
16. CC(Cn1cncn1)NCc1nncn1C1CCCCC1 (stereo unspecified)  -10.4%
17. Cc1cnn(CC2CCCN2C(=O)c2cccc(S(C)(=O)=O)c2)c1 (stereo unspecified)  -10.3%
18. CC(C)[C@H](N)CC(=O)Nc1nc(-c2cnc(N3CCOCC3)nc2)cs1  -9.8%
19. CC(C(=O)N1CCCN(c2ccc(C#N)cc2)CC1)n1ccnc1 (stereo unspecified)  -9.75%
20. COc1c(CNCc2ccc(N(C)C)nc2)c(C(C)C)nn1C  -9.75%
21. CN1CCC(c2cc(C(F)(F)F)n3ccnc3n2)CC1  -9.6%
22. COc1ccccc1CC(=O)N1CCCC1Cn1nc(C)cc1C (stereo unspecified)  -9.37%
23. CN(Cc1nnc2n1CCC2)C(=O)c1ccc2c(c1)CCO2  -9.33%
24. Cc1nc(CSCCC(=O)NCc2cccnc2N(C)C)cs1  -9.19%
25. COC(=O)C(NC(=O)COC1CCCC1)c1cc(F)ccc1F (stereo unspecified)  -9.06%
26. CN(C)c1ncccc1CNc1cc(N2CCCC2CO)ncn1 (stereo unspecified)  -8.48%
27. CC(=O)Nc1nc(CN2CCn3c(nnc3C3CC3)C2)cs1  -7.91%
28. O=C(NC[C@H]1CCCN1)c1cc(COc2cccc(C(F)(F)F)c2)[nH]n1  -7.59%
29. Cc1nc2ccccn2c1CN(Cc1cccnc1)CC1CCCO1 (stereo unspecified)  -7.1%
30. N#Cc1ccc(CNC(=O)NC2CCN(CC(F)F)CC2)cc1  -6.96%
31. c1cncc(O[C@H]2CC[C@H]3[C@H]2OCCN3C2CCC2)c1  -6.69%
32. O=C(Cc1cccs1)N1CCCCC1c1ccn2ccnc2n1 (stereo unspecified)  -6.58%
33. CCCSc1ncc(Cl)c(C(=O)NC(CCSC)C(=O)O)n1 (stereo unspecified)  -6.44%
34. CC(C)c1ccc(C(C)NC(=O)N2CCC(n3cncn3)CC2)cc1 (stereo unspecified)  -6.18%
35. CCOC1CCN(C(=O)CN(C)c2cnccn2)CC1  -6.07%
36. CC(C)(N)C(=O)N1CCCC1c1cncc(Oc2ccccc2)n1 (stereo unspecified)  -6.02%
37. OCC(CO)N1CCCC(Cc2cnc(Nc3ccccn3)cn2)C1 (stereo unspecified)  -5.97%
38. CCc1cnc(N2CCCOC(CN3CCCC3)C2)nc1 (stereo unspecified)  -5.77%
39. Cc1cc(-n2cnnn2)n2ncnc2n1  -5.66%
40. Cc1nnc(CN2CCC(N(C)Cc3nnc(C4CC4)n3C)C2)o1 (stereo unspecified)  -5.36%
41. COCCCNC(=O)CN(C)C(=O)c1cc(C)ccc1N(C)C(C)C  -4.84%
42. CCc1nccc(CN2CCCC(c3nn(C)c(=O)n3CC)C2)n1 (stereo unspecified)  -3.69%
43. O=C(Cc1c[nH]c2ncccc12)NCC(O)c1ccccc1F (stereo unspecified)  -3.43%
44. CCn1ncc(NC(=O)c2cc(C3CC3)nc3c2c(C)nn3C)c1C  -3.32%
45. COCCC(=O)N1Cc2ccccc2OC2(CCOCC2)C1  -2.53%
46. Cc1cc(CCC(=O)N(C)C)nc(C2CCCCN2)n1 (stereo unspecified)  -2.39%
47. Cc1cnn(CC2CN(Cc3nccn3C)CCO2)c1 (stereo unspecified)  -2.06%
48. O=C(NCCn1cnnc1C1CC1)c1c(O)cc(F)cc1F  -1.88%
49. CN1Cc2cnn(CC3CCCC3)c2C(COCC2CC2)C1 (stereo unspecified)  -1.6%
50. Cc1cc(-c2cccc3c2CCNC3)cnc1-n1cnnc1  -0.972%
51. O=C(CCc1nccs1)N1CCN(c2ncccn2)CC1  -0.313%
52. Cc1ccccc1CN1CCC(NCC2CNc3ccnn3C2)CC1 (stereo unspecified)  0.0194%
53. CCS(=O)(=O)N1CCC(c2cc3n(n2)[C@@H](C(F)(F)F)C[C@@H](C)N3)CC1  0.436%
54. CC1(c2[nH]ncc2C(N)=O)CCN(c2ncccn2)CC1  0.462%
55. Cc1nnc2n1CCN(C(=O)COCCOc1ccccc1)C2  0.529%
56. Cc1ccsc1C(=O)N1CCC(c2nccn2Cc2ccncc2)CC1  0.535%
57. O=C(c1ccc(-n2cccn2)nc1)N1CCCN(c2cccnn2)CC1  0.65%
58. CN(C)C(=O)CNC(=O)c1cc2c(s1)CCN2S(C)(=O)=O  0.793%
59. COCC1c2c(cnn2C)CCN1Cc1cccc(C)c1 (stereo unspecified)  0.951%
60. CN(Cc1ccccc1)C1(C(=O)O)Cc2ccccc2C1  1.04%
61. Cc1noc(-c2ccc(N(C)Cc3ccncn3)nc2)n1  1.11%
62. CCNC(=O)C1CCCN(c2ccc(C#N)cc2C(F)(F)F)C1 (stereo unspecified)  1.28%
63. Cc1cccc(CC2COCCN(Cc3nccn3C)C2)n1 (stereo unspecified)  1.61%
64. O=C(NCCNc1ccc(C(F)(F)F)cn1)c1cncc(Br)c1  2.24%
65. CCC(C)NC(=O)NCc1cc2n(n1)CCCN(C1CCCCC1)C2 (stereo unspecified)  3.11%
66. Cc1ncsc1C(=O)N1CCc2nnc(C3CCCCN3C)n2CC1 (stereo unspecified)  3.3%
67. CC[C@H]1CN2CC[C@H]1C[C@@H]2CNC(=O)Nc1cc(OC)cc(OC)c1  3.39%
68. Cc1ccc(C2(O)CCN(Cc3nc(C)n4ccccc34)CC2)nc1  3.43%
69. Cn1cc(N2CCC3(CCN(Cc4nccs4)C3)C2=O)cn1 (stereo unspecified)  3.76%
70. C[C@@H](NC(=O)c1cnccn1)c1c(-c2ccc(Cl)cc2)noc1C(=O)O  4.26%
71. Cc1cc(C2CCC2)nc(N2CCC3(CC2)OCCCC3O)n1 (stereo unspecified)  4.28%
72. COCC1CN(C(=O)Cc2cccs2)Cc2nnn(C)c21 (stereo unspecified)  4.99%
73. O=C(NCCC1CCN(CC(F)(F)F)CC1)C1CCCO1 (stereo unspecified)  5.48%
74. COCCN1C(=O)C[C@H]2[C@H]1CCN2C(=O)c1ccc[nH]1  5.89%
75. Cc1cc(C)n(C2CCCN(C(=O)c3cccc4[nH]ncc34)C2)n1 (stereo unspecified)  6.22%
76. c1cncc(N2CCOC3(CCCN(c4nncs4)C3)C2)c1 (stereo unspecified)  6.56%
77. COCCN1CCC2(CC1)CN(C(=O)N(C)C)c1ccc(C)cc12  7.74%
78. c1cnn(CCCO[C@@H]2CC[C@H]3[C@H]2OCCN3CC2CCOCC2)c1  7.77%
79. O=C(NCc1cccnc1)c1nc2c(s1)CCCN2c1ncccn1  8.44%
80. Cn1ccnc1CN1C[C@@H](CN2CCCCC2)[C@@H](CO)C1  11.7%
81. CCSc1cncc(N2CCC(NC(=O)C3CCCCC3)CC2)n1  16.8%

Reference: ChEMBL document CHEMBL4513216, “Probing the Open Global Health Chemical Diversity Library for Multistage-Active Starting Points for Next-Generation Antimalarials” (ACS Infect Dis, 2020)
